pEC50, pIC50: −log10 of the molar value. Active and inactive are the calls of the source. No cut-off for these calls is given here.
Legend:
Influenza A virus H3N2 [1] = test: Antiviral activity against Influenza A virus (A/HK/7/87(H3N2)) infected in dog MDCK cells assessed as reduction in virus-induced cytopathogenicity incubated for 7 days by MTS assay; format: functional, organism-based; conditions: A/Hong Kong/7/1987(H3N2)
Coxsackievirus B4 = test: Antiviral activity against Human coxsackievirus B4 infected in vero cells assessed as reduction in virus-induced cytopathogenicity incubated for 7 days by microscopic analysis; format: functional, organism-based
Human alphaherpesvirus 3 [2] = test: Antiviral activity against thymidine kinase positive Varicella zoster virus infected in human HELF cells assessed as reduction in virus-induced cytopathogenicity incubated for 7 days by Giemsa staining based microscopic analysis; format: functional, organism-based; conditions: Human alphaherpesvirus 3, HELF, 168 h
CFPAC-1 = test: Antiproliferative activity against human CFPAC-1 cells assessed as reduction in cell viability incubated for 72 hrs by MTT assay; format: functional, cell-based; conditions: Homo sapiens, CFPAC-1, 72 h; read-out: IC50
Summary of the method: (§1)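 Cells (ATCC) grown in DMEM with 10 FBS, penicillin/streptomycin, 2 mM glutamine, 37 °C, 5 CO2. 5000 cells/well seeded; after 24 h, freshly prepared dilutions at five concentrations (0.01–100 μM) added for 72 h. MTT read-out; absorbance converted to percentage growth by NIH formulas. Two experiments in quadruplicate; IC50 by linear regression.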

Influenza A virus [3] = test: Antiviral activity against Influenza A virus (A/Ned/378/05(H1N1)) infected in dog MDCK cells assessed as reduction in virus-induced cytopathogenicity incubated for 7 days by microscopic analysis; format: functional, organism-based
HeLa = test: Antiproliferative activity against human HeLa cells assessed as reduction in cell viability incubated for 72 hrs by MTT assay; format: functional, cell-based; summary of the method: as §1
Human alphaherpesvirus 1 [4] = test: Antiviral activity against Herpes simplex virus 1 TK-KOS-ACV infected in human HELF cells assessed as reduction in virus-induced cytopathogenicity incubated for 7 days by microscopic analysis; format: functional, organism-based
Human alphaherpesvirus 3 [5] = test: Antiviral activity against thymidine kinase deficient Varicella zoster virus infected in human HELF cells assessed as reduction in virus-induced cytopathogenicity incubated for 7 days by Giemsa staining based microscopic analysis; format: functional, organism-based; conditions: Human alphaherpesvirus 3, HELF, 168 h
Human alphaherpesvirus 2 = test: Antiviral activity against Herpes simplex virus 2 G infected in human HELF cells assessed as reduction in virus-induced cytopathogenicity incubated for 7 days by microscopic analysis; format: functional, organism-based
Human coronavirus 229E = test: Antiviral activity against Human coronavirus 229E infected in human HELF cells assessed as reduction in virus-induced cytopathogenicity incubated for 7 days by microscopic analysis; format: functional, organism-based
Human alphaherpesvirus 1 [6] = test: Antiviral activity against Herpes simplex virus 1 KOS infected in human HELF cells assessed as reduction in virus-induced cytopathogenicity incubated for 7 days by microscopic analysis; format: functional, organism-based; conditions: for Activity: strain KOS
HCT-116 = test: Antiproliferative activity against human HCT116cells assessed as reduction in cell viability incubated for 72 hrs by MTT assay; format: functional, cell-based; conditions: HCT-116, 72 h; summary of the method: as §1
Reovirus sp. = test: Antiviral activity against Reovirus infected in vero cells assessed as reduction in virus-induced cytopathogenicity incubated for 7 days by microscopic analysis; format: functional, organism-based
Sindbis virus = test: Antiviral activity against Sindbis virus infected in vero cells assessed as reduction in virus-induced cytopathogenicity incubated for 7 days by microscopic analysis; format: functional, organism-based
Cytomegalovirus [7] = test: Antiviral activity against Cytomegalovirus Davis infected in human HELF cells assessed as reduction in virus-induced cytopathogenicity incubated for 7 days by Giemsa staining based microscopic analysis; format: functional, organism-based; conditions: Human betaherpesvirus 5, Davis, 168 h
Summary of the method: (§2)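 Confluent HEL fibroblasts infected with CMV (Davis or AD-169) at 100 PFU/well for 2 h. Residual virus removed, then medium with graded compound concentrations added (duplicate). Incubated 7 days at 37 °C. Cytopathogenicity scored microscopically after ethanol fixation and Giemsa staining. EC50 read from plots of % cytopathogenicity versus concentration.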

SW-620 = test: Antiproliferative activity against human SW620 cells assessed as reduction in cell viability incubated for 72 hrs by MTT assay; format: functional, cell-based; conditions: SW-620, 72 h; summary of the method: as §1
Influenza B virus [8] = test: Antiviral activity against Influenza B virus (B/Ned/537/05) infected in dog MDCK cells assessed as reduction in virus-induced cytopathogenicity incubated for 7 days by MTS assay; format: functional, organism-based
Influenza B virus [9] = test: Antiviral activity against Influenza B virus (B/Ned/537/05) infected in dog MDCK cells assessed as reduction in virus-induced cytopathogenicity incubated for 7 days by microscopic analysis; format: functional, organism-based
Influenza A virus H3N2 [10] = test: Antiviral activity against Influenza A virus (A/HK/7/87(H3N2)) infected in dog MDCK cells assessed as reduction in virus-induced cytopathogenicity incubated for 7 days by microscopic analysis; format: functional, organism-based; conditions: A/Hong Kong/7/1987(H3N2)
MCF7 = test: Antiproliferative activity against human MCF7 cells assessed as reduction in cell viability incubated for 72 hrs by MTT assay; format: functional, cell-based; conditions: MCF7, 72 h; summary of the method: as §1
HepG2 = test: Antiproliferative activity against human HepG2 cells assessed as reduction in cell viability incubated for 72 hrs by MTT assay; format: functional, cell-based; conditions: HepG2, 72 h; summary of the method: as §1
A549 = test: Antiproliferative activity against human A549 cells assessed as reduction in cell viability incubated for 72 hrs by MTT assay; format: functional, cell-based; conditions: A549, 72 h; summary of the method: as §1
Cytomegalovirus [11] = test: Antiviral activity against Cytomegalovirus AD169 infected in human HELF cells assessed as reduction in virus-induced cytopathogenicity incubated for 7 days by Giemsa staining based microscopic analysis; format: functional, organism-based; conditions: Human betaherpesvirus 5, AD169, HELF, 168 h; summary of the method: as §2
Influenza A virus [12] = test: Antiviral activity against Influenza A virus (A/Ned/378/05(H1N1)) infected in dog MDCK cells assessed as reduction in virus-induced cytopathogenicity incubated for 7 days by MTS assay; format: functional, organism-based
[13] = Cytotoxicity against human HELF cells assessed as minimum cytotoxic concentration by observing alteration in cell morphology incubated for 3 days by microscopic analysis; format: cell-based; conditions: HELF cells
Summary of the method: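 Read-out is the minimum cytotoxic concentration (MCC): the lowest compound concentration giving a microscopically detectable change in cell morphology. Measured on confluent human embryonic lung (HEL) fibroblast cultures exposed to a range of compound concentrations.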

Human adenovirus 2 = test: Antiviral activity against Human adenovirus 2 infected in human HELF cells assessed as reduction in virus-induced cytopathogenicity incubated for 7 days by microscopic analysis; format: functional, organism-based; conditions: for pEC50: Human mastadenovirus C, 168 h
HFF = test: Cytotoxicity against human HFF cells assessed as reduction in cell viability incubated for 72 hrs by MTT assay; format: cell-based; summary of the method: as §1

Structure (SMILES) | Activity (Influenza A virus H3N2 [1]) | Activity (Coxsackievirus B4) | pEC50 (Human alphaherpesvirus 3 [2]) | pIC50 (CFPAC-1) | Activity (Influenza A virus [3]) | pIC50 (HeLa) | Activity (Human alphaherpesvirus 1 [4]) | pEC50 (Human alphaherpesvirus 3 [5]) | Activity (Human alphaherpesvirus 2) | Activity (Human coronavirus 229E) | Activity (Human alphaherpesvirus 1 [6]) | pIC50 (HCT-116) | Activity (Reovirus sp.) | Activity (Sindbis virus) | pIC50 (SW-620) | pIC50 (MCF7) | pIC50 (HepG2) | pIC50 (A549) | MCC at 72 h [13] [µM] | pIC50 (HFF) | further results
CCCCc1cn(C[C@H](O)[C@H]2OC(=O)C(OCc3ccccc3)=C2OCc2ccccc2)nn1 | inactive | inactive | 5.14 | 4.14 | inactive | 4.74 | inactive | < 4.70 | inactive | inactive | inactive | 4.98 | inactive | inactive | 4.32 | 5.10 | 4.48 | 4.54 | 20 | 4.58 | pEC50 (Cytomegalovirus [7]): < 5.40; Activity (Influenza B virus [8]): inactive; Activity (Influenza B virus [9]): inactive; Activity (Influenza A virus H3N2 [10]): inactive; pEC50 (Cytomegalovirus [11]): < 4.70; Activity (Influenza A virus [12]): inactive; Activity (Human adenovirus 2): inactive
Cc1cn([C@H]2C[C@H](F)[C@@H](CO)O2)c(=O)[nH]c1=O [ALOVUDINE] | – | – | – | – | – | – | – | – | – | – | – | – | – | – | – | – | – | – | > 250 | – | pEC50 (Human adenovirus 2): 4.66
O=C1O/C(=C\Cn2cc(CCO)nn2)C(OCc2ccccc2)=C1OCc1ccccc1 | inactive | inactive | < 4.00 | 4.36 | inactive | 4.55 | inactive | 4.11 | inactive | inactive | inactive | 4.55 | inactive | inactive | 4.38 | 4.43 | 4.41 | < 4.00 | > 100 | 4.59 | pEC50 (Cytomegalovirus [7]): < 4.00; Activity (Influenza B virus [8]): inactive; Activity (Influenza B virus [9]): inactive; Activity (Influenza A virus H3N2 [10]): inactive; pEC50 (Cytomegalovirus [11]): < 4.00; Activity (Influenza A virus [12]): inactive; Activity (Human adenovirus 2): inactive
O=C1O[C@H]([C@@H](O)Cn2cc(C3CC3)nn2)C(OCc2ccccc2)=C1OCc1ccccc1 | inactive | inactive | < 4.00 | 4.32 | inactive | 4.58 | inactive | < 4.00 | inactive | inactive | inactive | 4.52 | inactive | inactive | 4.27 | 4.59 | 4.42 | 4.36 | 100 | 4.61 | pEC50 (Cytomegalovirus [7]): < 4.70; Activity (Influenza B virus [8]): inactive; Activity (Influenza B virus [9]): inactive; Activity (Influenza A virus H3N2 [10]): inactive; pEC50 (Cytomegalovirus [11]): 4.35; Activity (Influenza A virus [12]): inactive; Activity (Human adenovirus 2): inactive
CC(C)(C)c1cn(C[C@H](O)[C@H]2OC(=O)C(OCc3ccccc3)=C2OCc2ccccc2)nn1 | inactive | inactive | 4.31 | 4.26 | inactive | 4.74 | inactive | < 4.70 | inactive | inactive | inactive | 4.55 | inactive | inactive | 4.45 | 6.14 | 4.53 | 4.47 | 100 | 4.88 | pEC50 (Cytomegalovirus [7]): < 4.70; Activity (Influenza B virus [8]): inactive; Activity (Influenza B virus [9]): inactive; Activity (Influenza A virus H3N2 [10]): inactive; pEC50 (Cytomegalovirus [11]): 4.35; Activity (Influenza A virus [12]): inactive; Activity (Human adenovirus 2): inactive
Nc1ccn([C@H]2CC[C@@H](CO)O2)c(=O)n1 [ZALCITABINE] | – | – | – | – | – | – | – | – | – | – | – | – | – | – | – | – | – | – | > 250 | – | pEC50 (Human adenovirus 2): 5.00
CCCCc1cn(C/C=C2\OC(=O)C(OCc3ccccc3)=C2OCc2ccccc2)nn1 | – | – | – | 4.14 | – | 4.17 | – | – | – | – | – | 4.21 | – | – | – | 4.24 | 4.11 | < 4.00 | 100 | 4.31 | pEC50 (Human alphaherpesvirus 1 [4]; Human alphaherpesvirus 1, TK-KOS-ACV, 168 h): < 4.00; pEC50 (Human alphaherpesvirus 2; Human alphaherpesvirus 2, G, 168 h): 5.02; pEC50 (Human coronavirus 229E; 168 h): 5.07; pEC50 (Human alphaherpesvirus 1 [6]; Human alphaherpesvirus 1, strain KOS, 168 h): < 4.00; pEC50 (Human adenovirus 2): 4.70
O=C1O[C@H]([C@@H](O)Cn2cc(CCCCl)nn2)C(OCc2ccccc2)=C1OCc1ccccc1 | – | – | – | 4.23 | – | 4.44 | – | – | – | – | – | 4.44 | – | – | 4.16 | 4.61 | 4.46 | 4.54 | – | 4.57 | –
COc1ccc(-c2cn(C[C@H](O)[C@H]3OC(=O)C(OCc4ccccc4)=C3OCc3ccccc3)nn2)cc1 | – | – | – | 4.58 | – | 4.79 | – | – | – | – | – | < 4.00 | – | – | 4.23 | 4.00 | 4.33 | 4.55 | – | > 8.00 | –
